The text below walks through data of ChEMBL document CHEMBL4052816, “Development of Clickable Monophosphoryl Lipid A Derivatives toward Semisynthetic Conjugates with Tumor-Associated Carbohydrate Antigens” (J Med Chem, 2017).

Calls of active or inactive are those of the source. No cut-off for these calls is given here.

Series [1] in a line: Cytotoxicity against C57BL/6 mouse BMDM assessed as decrease in cell viability at 20 ug/ml after 6 to 48 hrs by SRB assay. The format is cell-based. Put shortly:
(§1)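 THP-1 cells and C57BL/6 wild-type bone marrow-derived macrophages were kept in RPMI with 10% FBS, penicillin and streptomycin at 37 °C and 5% CO2. BMDM medium also contained gentamycin. Cells were exposed to compound at 20, 10, 1 and 0.1 μg/mL, and viability was read with a colorimetric assay.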
(The SRB assay estimates cell density from bound dye.)

Series [2] deals with THP-1. Put plainly: Immunostimulatory activity in human THP1 cells assessed as increase in IFN-gamma production at 20 ug/ml after 6 to 72 hrs by immunoassay. The format is functional, cell-based. In outline:
(§2)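 THP-1 cells (0.5 × 10^6/well) were grown in RPMI/10% FBS for 24 h, then given fresh medium containing compound at 20 μg/mL for 6, 24, 48 and 72 h. Cell-free supernatants were assayed for IL-8 and IL-6 by ELISA, and for IL-10, IFN-γ and TNF-α by a human Th1/Th2 multiplex bead immunoassay. Results were pooled from three independent experiments, means ± SD.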

The test system of series [3] is BMDM. Nature of the series: Immunostimulatory activity in C57BL/6 mouse BMDM assessed as increase in CD86 production at 20 ug/ml after 6 to 72 hrs by flow cytometric method. The format is functional, cell-based. In outline:
(§3)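 C57BL/6 BMDM (0.5 × 10^6/well) were stimulated with compound at 20 μg/mL for 6, 24, 48 and 72 h. Cells were then stained with phycoerythrin-conjugated anti-CD40, anti-CD80 or anti-CD86, plus allophycocyanin-conjugated anti-MHC class II. Isotype antibodies set nonspecific binding, and cells were analysed by flow cytometry. Three independent experiments were run.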
A general note: Flow cytometry measures light scatter and fluorescence of single cells or particles in a stream.

Series [4] deals with THP-1. Nature of the series: Immunostimulatory activity in human THP1 cells assessed as increase in IL-10 production at 20 ug/ml after 6 to 72 hrs by immunoassay. It counts as functional, cell-based. In outline:
as §2

In series [5] the test system is BMDM. Put plainly: Immunostimulatory activity in C57BL/6 mouse BMDM assessed as increase in IL-10 production at 20 ug/ml after 6 to 72 hrs by immunoassay. The format is functional, cell-based. Put shortly:
(§4)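 Bone marrow macrophages from wild-type C57BL/6 mice (0.5 × 10^6/well) were grown for 24 h, then given fresh medium containing compound at 20 μg/mL for 6, 24, 48 and 72 h. Three independent experiments were run, means ± SD.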

The subject of series [6] is THP-1. Nature of the series: Immunostimulatory activity in human THP1 cells assessed as increase in IL-8 production at 20 ug/ml after 6 to 72 hrs by ELISA. It counts as functional, cell-based. Put shortly: as §2
Series [7] deals with THP-1. Put plainly: Immunostimulatory activity in human THP1 cells assessed as increase in IL-6 production at 20 ug/ml after 6 to 72 hrs by ELISA. It counts as functional, cell-based. In outline: as §2
(ELISA stands for enzyme-linked immunosorbent assay.)

Series [8] deals with BMDM. Nature of the series: Immunostimulatory activity in C57BL/6 mouse BMDM assessed as increase in CD80 production at 20 ug/ml after 6 to 72 hrs by flow cytometric method. The format is functional, cell-based. Put shortly:
as §3

Series [9] concerns BMDM. Nature of the series: Immunostimulatory activity in C57BL/6 mouse BMDM assessed as increase in IL-2 production at 20 ug/ml after 6 to 72 hrs by immunoassay. It counts as functional, cell-based. Put shortly:
as §4

For series [10], the system named is BMDM. Put plainly: Immunostimulatory activity in C57BL/6 mouse BMDM assessed as increase in IL-4 production at 20 ug/ml after 6 to 72 hrs by immunoassay. It counts as functional, cell-based. Put shortly: as §4
The subject of series [11] is BMDM. Put plainly: Immunostimulatory activity in C57BL/6 mouse BMDM assessed as increase in IL-12 production at 20 ug/ml after 6 to 72 hrs by immunoassay. The format is functional, cell-based. Put shortly:
as §4

Series [12] concerns THP-1. Nature of the series: Cytotoxicity against human THP1 cells assessed as decrease in cell viability at 0.1 to 20 ug/ml after 6 to 48 hrs by SRB assay. The format is cell-based. Put shortly:
as §1

For series [13], the system named is BMDM. Nature of the series: Immunostimulatory activity in C57BL/6 mouse BMDM assessed as increase in IL-5 production at 20 ug/ml after 6 to 72 hrs by immunoassay. The format is functional, cell-based. Put shortly:
as §4

Series [14] concerns BMDM. Nature of the series: Immunostimulatory activity in C57BL/6 mouse BMDM assessed as increase in GM-CSF production at 20 ug/ml after 6 to 72 hrs by immunoassay. It counts as functional, cell-based. Put shortly: as §4
The subject of series [15] is THP-1. Nature of the series: Immunostimulatory activity in human THP1 cells assessed as increase in TNF-alpha production at 20 ug/ml after 6 to 72 hrs by immunoassay. It counts as functional, cell-based. Put shortly: as §2
Series [16] deals with BMDM. Put plainly: Immunostimulatory activity in C57BL/6 mouse BMDM assessed as increase in MHC-class 2 production at 20 ug/ml after 6 to 72 hrs by flow cytometric method. The format is functional, cell-based. In outline: as §3
The subject of series [17] is BMDM. Put plainly: Immunostimulatory activity in C57BL/6 mouse BMDM assessed as increase in CD40 production at 20 ug/ml after 6 to 72 hrs by flow cytometric method. The format is functional, cell-based. In outline:
as §3

The test system of series [18] is BMDM. Put plainly: Immunostimulatory activity in C57BL/6 mouse BMDM assessed as increase in IL-6 production at 20 ug/ml after 6 to 72 hrs by ELISA. The format is functional, cell-based. Put shortly:
as §4

Series [19] concerns BMDM. Put plainly: Immunostimulatory activity in C57BL/6 mouse BMDM assessed as increase in IFN-gamma production at 20 ug/ml after 6 to 72 hrs by immunoassay. The format is functional, cell-based. In outline: as §4

In the case of `C=CCCCNC(=O)[C@H]1O[C@@H](OC[C@H]2OC(O)[C@H](NC(=O)C[C@H](O)CCCCCCCCCCC)[C@@H](OC(=O)C[C@H](O)CCCCCCCCCCC)[C@@H]2O)[C@H](NC(=O)C[C@@H](CCCCCCCCCCC)OC(=O)CCCCCCCCCCC)[C@@H](OC(=O)C[C@@H](CCCCCCCCCCC)OC(=O)CCCCCCCCCCCCC)[C@@H]1OP(=O)(O)O` (some centres undefined), the results for the Activity entry in series [1] and in [12] were “Toxic” and “Non-Toxic”, respectively. Further, the outcome in [2], in series [4], in series [6], in series [7], in [15] and in [18] was Active. For the same compound, the result in series [3], in series [5], in series [8], in [9], in series [10] and in series [11] was inactive. The result in series [13], in series [14], in [16], in series [17] and in series [19] was inactive.
